Assay results published in PMC6510378 (Clinical and Translational Science, 2019).

Key:
MAD study part 1 = assay type: in vivo, human
Method in brief: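 Healthy young Japanese, young non-Japanese and elderly non-Japanese adults got a single oral dose (10, 20 or 50 mg) or placebo on day 1. After a 4-day washout, dosing was once daily on days 5–18. PK-day doses were taken with 240 mL water after a 10-hour fast, with no food for 4 h. Plasma drug was measured by validated HPLC-MS/MS. Values below the limit of quantification were set to zero.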

[1] = Urine PK, 10-mg, 20-mg and 50-mg cohorts; assay type: in vivo, human; conditions: parent ASP3662
Method in brief: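 Urine drug concentration was measured by validated HPLC-MS/MS. Subjects were healthy young Japanese, young non-Japanese and elderly non-Japanese adults given oral doses of 10, 20 or 50 mg: single dose day 1, 4-day washout, then once daily on days 5–18. Dosing was fasted on PK days.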

[2] = Safety and tolerability, SAD study; assay type: in vivo, human
Method in brief: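 Safety was assessed from treatment-emergent adverse events: nature, frequency, severity, onset/offset and relatedness to study drug, coded by MedDRA system organ class. Also assessed were haematology, serum chemistry, urinalysis, physical examination with vital signs, and ECGs. CNS scales used were Bond and Lader VAS, ARCI-49 and Profile of Mood States. Data were summarized descriptively.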

4-week toxicology = assay type: in vivo; conditions: 4-week toxicology data, most sensitive species (rat)
[3] = system: hypothalamic‐pituitary‐adrenal (HPA) axis; experiment: HPA axis endocrine markers; assay type: in vivo, human
Method in brief: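 Healthy young non-Japanese adults, open-label low-dose part. 0.7 or 2 mg was given as a single oral dose on day 1, then after a 6-day washout once daily. 0.4 mg was given once daily on days 1–14. 0.2 mg followed a 3 mg loading dose on day 1, days 2–14. Baseline urine endocrine markers were taken day –1. Urine cortisol came from first morning void. ACTH and DHEA-s were plasma. Follow-up sampling ran days 16–21 and day 28.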

[4] = system: models of neuropathic and dysfunctional pain; conditions: rats; cited from earlier work
[5] = MAD part 1, day 1 single dose 10 mg, young Japanese, n=8
[6] = MAD part 1, day 1 single dose 20 mg, elderly non-Japanese, n=9
[7] = MAD part 1, day 1 single dose 20 mg, young Japanese, n=8
[8] = MAD part 1, day 1 single dose 20 mg, young non-Japanese, n=8
[9] = MAD part 1, day 1 single dose 50 mg, young Japanese, n=8
[10] = MAD part 1, day 1 single dose 50 mg, young non-Japanese, n=8
[11] = MAD part 1, day 18 multiple dose q.d. 14 days 10 mg, young Japanese, n=8
[12] = MAD part 1, day 18 multiple dose q.d. 14 days 20 mg, elderly non-Japanese, n=9
[13] = MAD part 1, day 18 multiple dose q.d. 14 days 20 mg, young Japanese, n=8
[14] = MAD part 1, day 18 multiple dose q.d. 14 days 20 mg, young non-Japanese, n=8
[15] = MAD part 1, day 18 multiple dose q.d. 14 days 50 mg, young Japanese, n=8
[16] = MAD part 1, day 18 multiple dose q.d. 14 days 50 mg, young non-Japanese, n=7

## Cn1c(-c2ccc(C(N)=O)cc2F)nnc1C(C)(C)Oc1c(F)cc(Cl)cc1F [ASP3662]
MAD study part 1; [5]
  CL/F, Mean (SD): 9.254 (4.086) L/hour
  CL/F, Median: 7.651 L/h
  CL/F, Min–max: 5.05 to 15.3 L/h
MAD study part 1; [6]
  CL/F, Mean (SD): 6.99 (2.152) L/hour
  CL/F, Median: 6.567 L/h
  CL/F, Min–max: 3.8 to 10.4 L/h
MAD study part 1; [7]
  CL/F, Mean (SD): 9.993 (2.926) L/hour
  CL/F, Median: 9.182 L/h
  CL/F, Min–max: 6.03 to 15.0 L/h
MAD study part 1; [8]
  CL/F, Mean (SD): 7.412 (2.61) L/hour
  CL/F, Median: 7.279 L/h
  CL/F, Min–max: 4.33 to 11.7 L/h
MAD study part 1; [9]
  CL/F, Mean (SD): 6.758 (1.787) L/hour
  CL/F, Median: 6.240 L/h
  CL/F, Min–max: 4.30 to 9.40 L/h
MAD study part 1; [10]
  CL/F, Mean (SD): 7.005 (2.789) L/hour
  CL/F, Median: 7.259 L/h
  CL/F, Min–max: 2.53 to 10.1 L/h
MAD study part 1; [11]
  CL/F, Mean (SD): 6.07 (2.591) L/hour
  CL/F, Median: 5.708 L/h
  CL/F, Min–max: 3.02 to 9.87 L/h
  Ctrough, Mean (SD): 37.65 (30.42) ng/mL
  Ctrough, Median: 24.76 ng/mL
  Ctrough, Min–max: 13.5 to 84.0 ng/mL
MAD study part 1; [12]
  CL/F, Mean (SD): 5.675 (1.649) L/hour
  CL/F, Median: 5.675 L/h
  CL/F, Min–max: 2.81 to 8.51 L/h
  Ctrough, Mean (SD): 63.58 (49.38) ng/mL
  Ctrough, Median: 52.25 ng/mL
  Ctrough, Min–max: 26.1 to 184 ng/mL
MAD study part 1; [13]
  CL/F, Mean (SD): 8.322 (2.562) L/hour
  CL/F, Median: 8.117 L/h
  CL/F, Min–max: 4.47 to 13.5 L/h
  Ctrough, Mean (SD): 34.01 (24.86) ng/mL
  Ctrough, Median: 26.35 ng/mL
  Ctrough, Min–max: 13.7 to 92.1 ng/mL
MAD study part 1; [14]
  CL/F, Mean (SD): 6.487 (2.372) L/hour
  CL/F, Median: 6.473 L/h
  CL/F, Min–max: 3.64 to 10.3 L/h
  Ctrough, Mean (SD): 58.68 (40.91) ng/mL
  Ctrough, Median: 42.71 ng/mL
  Ctrough, Min–max: 19.9 to 132 ng/mL
MAD study part 1; [15]
  CL/F, Mean (SD): 10.46 (12.75) L/hour
  CL/F, Median: 6.58 L/h
  CL/F, Min–max: 3.80 to 41.8 L/h
  Ctrough, Mean (SD): 115.3 (59.73) ng/mL
  Ctrough, Median: 103.3 ng/mL
  Ctrough, Min–max: 21.0 to 223 ng/mL
MAD study part 1; [16]
  CL/F, Mean (SD): 5.507 (2.275) L/hour
  CL/F, Median: 5.607 L/h
  CL/F, Min–max: 1.86 to 8.76 L/h
  Ctrough, Mean (SD): 261.3 (267.1) ng/mL
  Ctrough, Median: 175.2 ng/mL
  Ctrough, Min–max: 60.4 to 841 ng/mL
[1]
  amount recovered from urine: < 0.3 % of the administered dose
[2]; after a single dose of 6 mg
  clinically relevant finding (vital signs): clinically significant orthostatic hypotension
[2]; single oral doses up to 60 mg
  overall safety and tolerability: safe and well tolerated
4-week toxicology
  maximum recommended starting dose derived from the no observed adverse effect level: 10 mg
[3]; MAD part 2, low dose
  effects on ACTH, DHEA‐s and 24‐hour total urine glucocorticoids: activation of the HPA axis
[3]; despite full 11β‐HSD1 inhibition, part 2 low dose
  effect on urine cortisol levels: no significant effects
[4]
  analgesic effects: significant analgesic effects
